Assay results reported in ChEMBL document CHEMBL4024779, “Novel Terminal Bipheny-Based Diapophytoene Desaturases (CrtN) Inhibitors as Anti-MRSA/VISR/LRSA Agents with Reduced hERG Activity” (J Med Chem, 2018).
Residue numbers refer to the chain shown, from its start. Active and inactive are the calls of the source. The calls are words filed in the database; no cut-off is given here.

Key:
[1] = biological target: T1, 4,4'-diapophytoene desaturase (4,4'-diaponeurosporene-forming) (Staphylococcus aureus (strain Newman), UniProt O07855); test: Inhibition of CrtN in Staphylococcus aureus Newman assessed as reduction in staphyloxanthin levels after 48 hrs by spectrophotometric method-based pigment inhibition assay; parameters: species or system Staphylococcus aureus subsp. aureus str. Newman
T1 sequence (O07855 whole entry): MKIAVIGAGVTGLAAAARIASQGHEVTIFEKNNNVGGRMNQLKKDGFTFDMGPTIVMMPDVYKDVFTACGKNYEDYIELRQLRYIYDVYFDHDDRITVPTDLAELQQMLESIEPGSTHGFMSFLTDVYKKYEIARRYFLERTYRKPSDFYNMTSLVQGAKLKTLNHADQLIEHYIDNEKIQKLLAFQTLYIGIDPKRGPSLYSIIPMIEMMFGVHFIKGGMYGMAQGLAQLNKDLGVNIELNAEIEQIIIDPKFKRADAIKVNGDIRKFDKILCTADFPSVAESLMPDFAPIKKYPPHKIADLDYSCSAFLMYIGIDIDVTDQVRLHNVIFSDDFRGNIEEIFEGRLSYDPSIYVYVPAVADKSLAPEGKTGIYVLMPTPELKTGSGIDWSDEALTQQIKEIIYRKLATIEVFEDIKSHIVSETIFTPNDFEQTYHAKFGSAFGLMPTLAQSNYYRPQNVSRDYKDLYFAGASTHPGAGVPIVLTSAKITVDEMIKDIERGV

[2] = biological target: T1, 4,4'-diapophytoene desaturase (4,4'-diaponeurosporene-forming); test: Inhibition of Staphylococcus aureus Newman 6His-tagged CrtN expressed in Escherichia coli BL21 (DE3)/pET28a::CrtN assessed as reduction in staphyloxanthin levels using diapophytoene as substrate after overnight incubation by spectrophotometric analysis; parameters: species or system Staphylococcus aureus subsp. aureus str. Newman
Trichophyton verrucosum = test: In vitro antifungal activity against Trichophyton verrucosum after 7 days by serial dilution method; assay type: functional; conditions: 168 h
Staphylococcus aureus [3] = test: Antibacterial activity against Staphylococcus aureus Newman assessed as change in bacterial growth at 0.2 mM […]; assay type: functional
Staphylococcus aureus [4] = test: Antibacterial activity against methicillin-resistant Staphylococcus aureus USA400 MW2 assessed as change in bacterial growth at 0.2 mM […]; assay type: functional
Staphylococcus aureus [5] = test: In vivo anti-virulence activity against Staphylococcus aureus Newman infected in BALB/c mouse model assessed as reduction in bacterial load in kidneys at 0.4 mg bid for 4.5 days administered intraperitoneally 24 hrs prior to infection by serial dilution method; assay type: functional, organism-based
Summary of the method: (§1)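 Mice (n=10 per group) got 2.3 × 10^7 CFU S. aureus Newman by retro-orbital injection. Compound was given intraperitoneally b.i.d., either 24 h before infection (4.5 d) or 6 h after infection (3.5 d). Mice were sacrificed after 4.5 d and CFU counted in kidneys and hearts. Groups were compared by two-tailed Mann-Whitney test.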

Staphylococcus aureus [6] = test: In vivo anti-virulence activity against Staphylococcus aureus Newman infected in BALB/c mouse model assessed as reduction in bacterial load in heart at 0.1 mg bid for 4.5 days administered intraperitoneally 24 hrs prior to infection by serial dilution method; assay type: functional, organism-based; summary of the method: as §1
Staphylococcus aureus [7] = test: In vivo anti-virulence activity against methicillin-resistant Staphylococcus aureus Mu50 infected in BALB/c mouse model assessed as reduction in bacterial load in kidneys at 0.4 mg bid for 4.5 days administered intraperitoneally 24 hrs prior to infection by serial dilution method; assay type: functional; parameters: scale not given: the % may be the effect or the level left
Summary of the method: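 Mice (n=10 per group) infected retro-orbitally with S. aureus Mu50 (1.1 × 10^9 or 1.3 × 10^9 CFU) or NRS271 (2.3 × 10^8 CFU). Compound given i.p. b.i.d., either 6 h after infection for 3.5 d or 24 h before infection for 4.5 d. Mice killed after 4.5 d; log10 CFU per organ counted in kidneys and hearts. Two-tailed Mann−Whitney test.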

[8] = Cmax in Sprague-Dawley rat at 5 mg/kg, iv administered as single dose by LC-MS/MS analysis; assay type: ADME, organism-based; parameters: dose 5 mg/kg, route intravenous; conditions: in vivo
[9] = AUC (0 to 24 hrs) in mouse at 10 mg/kg, po administered as single dose by LC-MS/MS analysis; assay type: ADME, organism-based; parameters: time < 24 hr, dose 10 mg/kg, route oral; conditions: in vivo
[10] = Inhibition of CrtN in methicillin-resistant Staphylococcus aureus NF65Y assessed as reduction in staphyloxanthin levels after 48 hrs by spectrophotometric method-based pigment inhibition assay
Staphylococcus aureus [11] = test: In vivo anti-virulence activity against Staphylococcus aureus Newman infected in BALB/c mouse model assessed as reduction in bacterial load in kidney at 0.1 mg bid for 3.5 days administered orally 6 hrs post infection by serial dilution method relative to control; assay type: functional; parameters: scale not given: the % may be the effect or the level left
Summary of the method: (§2)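 Mice got 3.1 × 10^7 CFU S. aureus Newman by retro-orbital injection. Oral compound was given b.i.d. for 3.5 d, starting 6 h after infection. […] Log10 CFU was counted per kidney and per heart.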

Staphylococcus aureus [12] = test: In vivo anti-virulence activity against Staphylococcus aureus Newman infected in BALB/c mouse model assessed as reduction in bacterial load in heart at 0.4 mg bid for 3.5 days administered orally 6 hrs post infection by serial dilution method relative to control; assay type: functional, organism-based; summary of the method: as §2
Rattus norvegicus [13] = test: Toxicity in Sprague-Dawley rat at 60 to 1000 mg/kg, po administered as single dose assessed as changes in water consumption measured during 2 weeks post administration; assay type: organism-based; conditions: in vivo, 336 h
Summary of the method: (§3)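 Rats, 30 in total, randomised into three groups. Each received a single oral dose of 60, 250 or 1000 mg/kg on day 1. Poisoning symptoms, mortality, behaviour, water and food consumption and body weight monitored immediately and over 2 weeks.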

Rattus norvegicus [14] = test: Toxicity in Sprague-Dawley rat at 60 to 1000 mg/kg, po administered as single dose assessed as changes in food consumption measured during 2 weeks post administration; assay type: organism-based; conditions: in vivo, 336 h; summary of the method: as §3
Rattus norvegicus [15] = test: Toxicity in Sprague-Dawley rat at 60 to 1000 mg/kg, po administered as single dose assessed as changes in body weight measured during 2 weeks post administration; assay type: organism-based; conditions: in vivo, 336 h; summary of the method: as §3
Enterococcus faecium = test: Antibacterial activity against Enterococcus faecium after 24 hrs by broth dilution method; assay type: functional
[16] = biological target: T2, 4,4'-diapophytoene desaturase (4,4'-diaponeurosporene-forming) (Staphylococcus aureus (strain MW2)) (UniProt Q8NUQ6); conditions: Staphylococcus aureus subsp. aureus MW2; USA400; 1 uM
T2 sequence (whole entry): T1 sequence (O07855 whole entry) with R500Q

[17] = biological target: T3, 4,4'-diapophytoene desaturase (4,4'-diaponeurosporene-forming) (Staphylococcus aureus (strain USA300)) (UniProt Q2FDU6); conditions: Staphylococcus aureus LAC, 1 uM
T3 sequence (whole entry): T1 sequence (O07855 whole entry)

Compound	IC50 [1] [nM]	IC50 [2] [nM]	MIC80 (Trichophyton verrucosum) [µg/mL]	Activity (Staphylococcus aureus [3])	Activity (Staphylococcus aureus [4])	Activity (Staphylococcus aureus [5])	Activity (Staphylococcus aureus [6])	Activity (Staphylococcus aureus [7]) [%]	Cmax [8] [ng/mL]	AUC(0-t) at 24 h [9] [ng·h/mL]	IC50 [10] [nM]	Activity (Staphylococcus aureus [11]) [%]	Activity (Staphylococcus aureus [12])	Activity (Rattus norvegicus [13])	Activity (Rattus norvegicus [14])	Activity (Rattus norvegicus [15])	MIC (Enterococcus faecium) [µg/mL]	Survival [16] [%]	Survival [17] [%]
CN(C/C=C/c1ccc(-c2ccccc2)cc1)Cc1cccc2cc[nH]c12.Cl	3.3	200	> 64	inactive	inactive	inactive	inactive	>95	–	–	–	–	–	–	–	–	–	–	–
CN(C/C=C/c1ccc(-c2ccccc2)cc1)Cc1coc2ccccc12.Cl	2	400	> 64	inactive	inactive	Active	Active	>95	4610	4530	1	90	inactive	Non-Toxic	Non-Toxic	Non-Toxic	> 500	1	0.7
